Source: article PMC5321513 (Structure (London, England : 1993), 2017)
Where a SMILES comes first, the peptide text is derived from it. [ ]: non-standard residue; d: D form. pS = N[C@@H](COP(=O)(O)O)C(=O)O

Columns and labels:
14-3-3σ [1] = target: T1, 14-3-3σ (Homo sapiens, UniProt P31947); assay: Isothermal titration calorimetry; format: binding; settings: 30 °C, pH 7.6
T1 sequence (P31947 1-231): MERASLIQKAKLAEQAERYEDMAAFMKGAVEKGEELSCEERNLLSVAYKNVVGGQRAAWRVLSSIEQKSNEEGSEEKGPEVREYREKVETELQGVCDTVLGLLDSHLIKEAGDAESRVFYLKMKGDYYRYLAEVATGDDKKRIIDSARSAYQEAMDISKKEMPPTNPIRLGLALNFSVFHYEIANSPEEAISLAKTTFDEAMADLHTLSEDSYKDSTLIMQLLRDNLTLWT
In short: (§1)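 ITC was run at 30 °C in 20 mM Tris-HCl pH 7.6 with 150 mM NaCl, 0.1 mM EDTA and 2 mM β-mercaptoethanol. 2 μl aliquots of 14-3-3 were injected into a 0.2 ml cell holding the test phosphopeptide: 44 μM peptide titrated with 0.5 mM full-length human 14-3-3γ, or 100 μM peptide titrated with 1 mM 14-3-3σ. Heat of dilution was subtracted before curve fitting. There were at least three repeats with varied concentrations.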

14-3-3γ = target: T2, 14-3-3γ (Homo sapiens, UniProt P61981); assay: Isothermal titration calorimetry; format: binding; settings: 30 °C, pH 7.6
T2 sequence (P61981 1-247): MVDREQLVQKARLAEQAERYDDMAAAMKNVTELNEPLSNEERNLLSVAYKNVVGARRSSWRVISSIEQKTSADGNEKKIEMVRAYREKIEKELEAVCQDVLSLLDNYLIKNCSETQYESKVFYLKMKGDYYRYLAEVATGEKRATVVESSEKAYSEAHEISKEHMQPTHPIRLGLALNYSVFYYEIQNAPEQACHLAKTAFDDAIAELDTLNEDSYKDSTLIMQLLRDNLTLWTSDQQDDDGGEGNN
In short: as §1

14-3-3 dimer = assay: Affinity of pHSPB6 dimer to the 14-3-3 dimer; format: binding, human; settings: Discussion
14-3-3ζ = settings: ref Sluchanko et al., 2011; cited from earlier work
14-3-3σ [2] = target: T1, 14-3-3σ; assay: AEDANS fluorescence titration of pHSPB6AEDANS by 14-3-3σ; format: binding; settings: excitation at 336 nm, 4.2 µM pHSPB6AEDANS, 30°C
In short: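 Full-length HSPB6 was phosphorylated at Ser16 by PKA in vitro and moved into 20 mM HEPES pH 7.5 with 100 mM NaCl. It was reduced with 20 mM DTT for 20 min at room temperature, desalted, then labelled with a 6-fold molar excess of 1,5-I-AEDANS (1 h room temperature, then overnight at 4 °C), reaching 90% labelling. Human 14-3-3σ(1-231) was added stepwise with 5 min equilibration at 30 °C. Excitation was 336 nm and emission was read at 488 nm. Curves were buffer-corrected and fitted to a quadratic equation.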

14-3-3σ [3] = target: T1, 14-3-3σ; assay: Fluorescence competition titration; format: binding; settings: equimolar concentration and 7-fold excess of phosphopeptide; 30°C
14-3-3 = settings: in vitro; ref Sudnitsyna et al., 2012; cited from earlier work

Compound: CC(C)C[C@H](NC(=O)CNC(=O)[C@@H]1CCCN1C(=O)[C@H](CC(C)C)NC(=O)[C@@H]1CCCN1C(=O)[C@H](C)NC(=O)[C@H](COP(=O)(O)O)NC(=O)[C@H](C)NC(=O)[C@H](CCCNC(=N)N)NC(=O)[C@H](CCCNC(=N)N)NC(=O)[C@H](CC(C)C)NC(=O)[C@@H](N)Cc1c[nH]c2ccccc12)C(=O)N[C@@H](CCCCN)C(=O)O [phosphopeptide 11-23] (H-WLRRA[pS]APLPGLK-OH)
- stoichiometry of binding (ITC) (14-3-3σ [1]): one peptide per 14-3-3 subunit
- stoichiometry of binding (ITC) (14-3-3γ): one peptide per 14-3-3 subunit

Compound: pHSPB6: phosphorylated small heat shock protein HSPB6 (HSP20)
- apparent affinity to the 14-3-3 dimer (14-3-3 dimer): submicromolar apparent affinity
- affinity to 14-3-3ζ (14-3-3ζ): micromolar affinity

Compound: pHSPB6^AEDANS: phosphorylated full-length HSPB6 stoichiometrically labeled at its unique Cys46 residue with 1,5-I-AEDANS
- fluorescence peak shift upon titration with 14-3-3σ (14-3-3σ [2]): shifted from 486 to 479 nm
- 14-3-3σ/pHSPB6AEDANS interaction in the presence of phosphopeptide (14-3-3σ [3]): resulted in a saturable curve (Fig.2b), suggestive of a retained 14-3-3σ/pHSPB6^AEDANS interaction

Compound: phosphocofilin: phosphocofilin, 14-3-3 complex partner
- direct 14-3-3/phosphocofilin interaction (14-3-3): could not be confirmed in vitro
